Tests used:
Type in all cases: tissue-based
Rattus norvegicus [1] = species: Rattus norvegicus; assay: Stimulation [3H]flunitrazepam binding to benzodiazepine binding site of GABA-A receptor in Sprague-Dawley rat cerebellum by liquid scintillation spectrophotometry
How it was run: (§1)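 Male rat (200–250 g) cerebellar P2 membranes, washed and resuspended in 50 mM Tris–HCl pH 7.1 (~1 mg/mL protein). Incubated with 1 nM [3H]flunitrazepam and steroids at 10–800 nM for 90 min at 4 °C. Steroids were in DMSO, diluted 1:1000 in buffer just before use. 1 µM diazepam defined non-specific binding. Filtered, then scintillation counting. Mean of four experiments in duplicate.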

Rattus norvegicus [2] = species: Rattus norvegicus; assay: Stimulation [3H]flunitrazepam binding to benzodiazepine binding site of GABA-A receptor in Sprague-Dawley rat cerebellum at 250 nM by liquid scintillation spectrophotometry; how it was run: as §1
Rattus norvegicus [3] = species: Rattus norvegicus; assay: Stimulation [3H]flunitrazepam binding to benzodiazepine binding site of GABA-A receptor in Sprague-Dawley rat cerebellum at 500 nM by liquid scintillation spectrophotometry; how it was run: as §1
Rattus norvegicus [4] = species: Rattus norvegicus; assay: Stimulation [3H]muscimol binding to GABA binding site of GABA-A receptor in Sprague-Dawley rat cerebellum at 100 nM by liquid scintillation spectrophotometry
How it was run: (§2)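 Rat cerebellar P2 membranes (male, 200–250 g) in 50 mM Tris–acetate pH 7.4, about 1 mg/mL protein. Incubated with 10 nM [3H]muscimol and steroids at 20–1000 nM for 60 min at 4 °C. Steroid DMSO stocks were diluted 1:1000 in buffer. 10 µM GABA defined non-specific binding. Vacuum filtration over glass-fibre filters, scintillation counting. Four experiments in duplicate, averaged.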

Rattus norvegicus [5] = species: Rattus norvegicus; assay: Stimulation [3H]flunitrazepam binding to benzodiazepine binding site of GABA-A receptor in Sprague-Dawley rat cerebellum at 100 nM by liquid scintillation spectrophotometry; how it was run: as §1
Rattus norvegicus [6] = species: Rattus norvegicus; assay: Stimulation [3H]muscimol binding to GABA binding site of GABA-A receptor in Sprague-Dawley rat cerebellum at 50 nM by liquid scintillation spectrophotometry; how it was run: as §2
Rattus norvegicus [7] = species: Rattus norvegicus; assay: Stimulation [3H]muscimol binding to GABA binding site of GABA-A receptor in Sprague-Dawley rat cerebellum at 20 nM by liquid scintillation spectrophotometry; how it was run: as §2
Rattus norvegicus [8] = species: Rattus norvegicus; assay: Stimulation [3H]flunitrazepam binding to benzodiazepine binding site of GABA-A receptor in Sprague-Dawley rat cerebellum at 800 nM by liquid scintillation spectrophotometry; how it was run: as §1
Rattus norvegicus [9] = species: Rattus norvegicus; assay: Stimulation [3H]flunitrazepam binding to benzodiazepine binding site of GABA-A receptor in Sprague-Dawley rat cerebellum at 10 nM by liquid scintillation spectrophotometry; how it was run: as §1
Rattus norvegicus [10] = species: Rattus norvegicus; assay: Stimulation [3H]muscimol binding to GABA binding site of GABA-A receptor in Sprague-Dawley rat cerebellum at 800 nM by liquid scintillation spectrophotometry; how it was run: as §2
Rattus norvegicus [11] = species: Rattus norvegicus; assay: Stimulation [3H]muscimol binding to GABA binding site of GABA-A receptor in Sprague-Dawley rat cerebellum at 1000 nM by liquid scintillation spectrophotometry; how it was run: as §2
Rattus norvegicus [12] = species: Rattus norvegicus; assay: Stimulation [3H]muscimol binding to GABA binding site of GABA-A receptor in Sprague-Dawley rat cerebellum at 200 nM by liquid scintillation spectrophotometry; how it was run: as §2
Rattus norvegicus [13] = species: Rattus norvegicus; assay: Stimulation [3H]flunitrazepam binding to benzodiazepine binding site of GABA-A receptor in Sprague-Dawley rat cerebellum at 50 nM by liquid scintillation spectrophotometry; how it was run: as §1
Rattus norvegicus [14] = species: Rattus norvegicus; assay: Stimulation [3H]muscimol binding to GABA binding site of GABA-A receptor in Sprague-Dawley rat cerebellum at 400 nM by liquid scintillation spectrophotometry; how it was run: as §2
Rattus norvegicus [15] = species: Rattus norvegicus; assay: Stimulation [3H]muscimol binding to GABA binding site of GABA-A receptor in Sprague-Dawley rat cerebellum by liquid scintillation spectrophotometry; how it was run: as §2
Rattus norvegicus [16] = species: Rattus norvegicus; assay: Stimulation [3H]flunitrazepam binding to benzodiazepine binding site of GABA-A receptor in Sprague-Dawley rat cerebellum at 25 nM by liquid scintillation spectrophotometry; how it was run: as §1

CC(=O)[C@H]1CC[C@H]2[C@@H]3CC[C@H]4C[C@H](O)[C@@H]5C[C@]4(COS(=O)(=O)N5)[C@H]3CC[C@]12C
EC50 (Rattus norvegicus [1]): 63 nM | Activity (Rattus norvegicus [2]): 126% | Activity (Rattus norvegicus [3]): 126% | Activity (Rattus norvegicus [4]): 108% | Activity (Rattus norvegicus [5]): 122% | Activity (Rattus norvegicus [6]): 105% | Activity (Rattus norvegicus [7]): 100% | Activity (Rattus norvegicus [8]): 170% | Activity (Rattus norvegicus [9]): 104% | Activity (Rattus norvegicus [10]): 170% | Activity (Rattus norvegicus [11]): 176% | Activity (Rattus norvegicus [12]): 106% | Activity (Rattus norvegicus [13]): 122% | Activity (Rattus norvegicus [14]): 118% | EC50 (Rattus norvegicus [15]): 542 nM | Activity (Rattus norvegicus [16]): 113%

CC(=O)[C@H]1CC[C@H]2[C@@H]3CC[C@H]4C[C@H](F)[C@@H]5C[C@]4(COS(=O)(=O)N5)[C@H]3CC[C@]12C
Activity (Rattus norvegicus [8]): 98% | Activity (Rattus norvegicus [10]): 96%

CC(=O)[C@H]1CC[C@H]2[C@@H]3CC[C@H]4C[C@H](O)CC[C@]4(C)[C@H]3CC[C@]12C
EC50 (Rattus norvegicus [1]): 265 nM | Activity (Rattus norvegicus [2]): 122% | Activity (Rattus norvegicus [3]): 132% | Activity (Rattus norvegicus [4]): 108% | Activity (Rattus norvegicus [5]): 97% | Activity (Rattus norvegicus [6]): 100% | Activity (Rattus norvegicus [7]): 95% | Activity (Rattus norvegicus [8]): 140% | Activity (Rattus norvegicus [9]): 93% | Activity (Rattus norvegicus [10]): 165% | Activity (Rattus norvegicus [11]): 173% | Activity (Rattus norvegicus [12]): 106% | Activity (Rattus norvegicus [13]): 92% | Activity (Rattus norvegicus [14]): 116% | EC50 (Rattus norvegicus [15]): 658 nM | Activity (Rattus norvegicus [16]): 93%

CC(=O)[C@H]1CC[C@H]2[C@@H]3CC[C@H]4C[C@H](O)[C@@H]5C[C@]4(COS(=O)(=O)N5Cc4ccccc4)[C@H]3CC[C@]12C
EC50 (Rattus norvegicus [1]): 81 nM | Activity (Rattus norvegicus [2]): 122% | Activity (Rattus norvegicus [3]): 125% | Activity (Rattus norvegicus [4]): 121% | Activity (Rattus norvegicus [5]): 117% | Activity (Rattus norvegicus [6]): 121% | Activity (Rattus norvegicus [7]): 119% | Activity (Rattus norvegicus [8]): 134% | Activity (Rattus norvegicus [9]): 108% | Activity (Rattus norvegicus [10]): 124% | Activity (Rattus norvegicus [11]): 141% | Activity (Rattus norvegicus [12]): 117% | Activity (Rattus norvegicus [13]): 118% | Activity (Rattus norvegicus [14]): 124% | EC50 (Rattus norvegicus [15]): 1890 nM | Activity (Rattus norvegicus [16]): 113%
